Screening data from PubChem.
The list is not random: actives were taken first. Their share in the collection is about 2.2%.
HIV Env fusion – HIV envelope-mediated fusion inhibition; inhibition, % at 12.3 µM; HeLa-JRFL Env/CEM21 cell fusion, luciferase; AID 651610; actives 1.1% (n = 360,000);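 active = mean replicate inhibition score of at least 50 and every replicate individually at or above 50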
PvdQ inh – P. aeruginosa PvdQ acylase inhibition | purified PvdQ acylase, fluorescence plate reader | inhibition, % at 10 µM | actives 0.063% (n = 340,000) | AID 488965; in the data active = inhibition above about 30%, passing the limit was not always enough
FN deposition inh – fibronectin deposition inhibition | AH1F fibroblasts, Alexa488-fibronectin deposition fluorescence, overnight | inhibition, % at 12.6 µM | actives 0.086% (n = 350,000);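 active = mean inhibition across replicates of 30% or more, regardless of how many single replicates reach that level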
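Measured by – fluorescence 485/525 nm · System – AH1F fibroblast monolayer, labelled fibronectin deposition · Amount – 10000 cells per well · Buffer or medium – serum-reduced DMEM (2% serum) · Doses – single dose, pinned · Also added – fluorescent fibronectin at 24 nM final · Schedule – 1 h cell attachment, overnight exposure to compound and label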
PDI turbidity – inhibitors of human protein disulfide isomerase | inhibition, % at 10 µM | P07237 | AID 588391 | actives 0.052% (n = 350,000) | PDI insulin aggregation turbidity, A650, 90 min;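 active = mean inhibition across replicates of 30% or more, whatever share of single replicates reach that level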
Target sequence (P07237 whole entry, looked up): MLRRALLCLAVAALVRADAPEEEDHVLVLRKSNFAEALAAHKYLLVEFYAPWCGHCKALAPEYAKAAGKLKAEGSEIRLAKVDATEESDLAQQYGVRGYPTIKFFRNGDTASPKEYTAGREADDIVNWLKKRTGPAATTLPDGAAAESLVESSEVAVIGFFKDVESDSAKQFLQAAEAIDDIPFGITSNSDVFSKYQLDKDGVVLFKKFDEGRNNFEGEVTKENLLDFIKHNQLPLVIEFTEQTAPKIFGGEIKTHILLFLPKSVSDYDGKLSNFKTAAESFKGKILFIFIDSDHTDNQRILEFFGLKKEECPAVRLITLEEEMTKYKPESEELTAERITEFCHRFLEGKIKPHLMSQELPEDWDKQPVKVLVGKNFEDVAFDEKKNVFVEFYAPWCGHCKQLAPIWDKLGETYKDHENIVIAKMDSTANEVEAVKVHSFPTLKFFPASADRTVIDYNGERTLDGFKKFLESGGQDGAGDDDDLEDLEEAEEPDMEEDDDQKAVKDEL
Ecoli rRNA inh – inhibitors of bacterial rRNA selective over humanized ribosomes; GFP signal change (wild-type ribosome), % (no concentration beside the values); E. coli WT GFP vs humanized-ribosome RFP mutants, fluorescence, 24 h; stronger effect = lower value; DMSO median 0, no signal -100; AID 720706; actives 1.6% (n = 350,000);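 active = significant combined selectivity score with lowered wild-type GFP, culture density cut under 30%, mutant RFP and density less affected; inactive = any of these conditions unmet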
ERp5 inh – inhibitors of human ERp5. ERp5 insulin aggregation, absorbance 650 nm, 90 min. actives 0.05% (n = 350,000). Q15084. inhibition, % at 9.99 µM;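 active = mean replicate inhibition above about 25%, with every replicate also reaching it, limit read from the data, passing the limit was not always enough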
A number is an active result; . = inactive; ? = inconclusive; / = not tested or not shown.

SMILES	HIV Env fusion	PvdQ inh	FN deposition inh	PDI turbidity	Ecoli rRNA inh	ERp5 inh
CNC(=S)N(CCc1c(C)[nH]c2ccc(OC)cc12)Cc1ccco1	.	.	.	.	-22.5	.
CCOC(=O)[C@H]1[C@H]2COc3ccc(Br)cc3[C@@H]2N2C(=O)N(c3ccc(F)cc3)C(=O)[C@@]12C	.	.	.	.	.	.
O=C(NC(=O)c1ccccc1)Nc1ccccn1	67.8	.	/	.	.	.
C[C@@H]1CCCCO[C@H](CN(C)CC2CCCCC2)[C@H](C)CN([C@@H](C)CO)C(=O)c2cc(NC(=O)Nc3cccc4ccccc34)ccc2O1	.	/	/	/	-53.1	.
CC#CC[N+](C)(C)CCCCCCCCCCCC	62.4	.	.	.	.	.
COc1ccc(OC)c(CCNC(=O)c2ccc(CS(=O)Cc3ccc(Cl)cc3)o2)c1 (configuration not stated)	.	.	.	.	-28.4	/
O=C(c1ccc(S(=O)(=O)c2ccc(F)cc2)c([N+](=O)[O-])c1)N1CCCCCC1	.	.	.	.	.	.
C=CC[n+]1c(-c2ccc(OCC)cc2)csc1NNC(=O)Nc1ccccc1	61.4	.	.	.	/	/
C[C@@H]1CN([C@@H](C)CO)C(=O)c2cc(NC(=O)c3ccccc3)ccc2O[C@@H](C)CCCCO[C@H]1CN(C)C(=O)c1ccccc1	.	/	.	/	.	.
CCC(=O)N1[C@@H]2Cn3c(ccc(-c4ccccc4)c3=O)[C@H]1[C@@H](C(=O)N1CCc3ccccc3C1)[C@@H]2CO	/	/	/	/	.	.
COc1ccccc1Oc1cn[nH]c1-c1ccc(O)cc1O	.	.	.	.	-21	.
Cc1ccc(S(=O)(=O)NNC(=S)Nc2ccccc2)cc1	/	.	/	.	/	/
O=C1CCC2c3ccc4ccccc4c3CCN12 (configuration not stated)	.	.	30.4	.	/	/
O=C(CN1CCOCC1)N1CC[C@@H]2[C@H](CO)Nc3ccc(-c4ccccc4)cc3[C@@H]21	/	/	.	/	.	.
Clc1ccc(C(c2nnnn2CCc2ccccc2)N2CCSCC2)cc1 (configuration not stated)	100	.	.	.	/	/
C[C@@H]1CN([C@H](C)CO)C(=O)c2cc(NC(=O)Nc3ccc(C(F)(F)F)cc3)ccc2O[C@@H](C)CCCCO[C@H]1CN(C)Cc1ccc2c(c1)OCO2	?	/	.	/	.	.
CCC(C)Oc1cc(-c2ccnc(Nc3cccc(Cl)c3)n2)ccn1 (configuration not stated)	66	.	.	.	.	.
COc1ccc(CN(C)C[C@@H]2Oc3ccc(NS(=O)(=O)c4cn(C)cn4)cc3CC(=O)N([C@@H](C)CO)C[C@H]2C)cc1	/	/	.	/	.	.
CNC(=O)c1cc(Oc2ccc(NC(=O)Nc3ccc(Cl)c(C(F)(F)F)c3)cc2)ccn1	62	.	.	.	.	.
CCc1nnc(NC(=O)c2nc(S(=O)(=O)Cc3ccccc3)ncc2Cl)s1	.	.	.	.	.	.
O=C(COC(=O)CCc1nc2ccccc2c(=O)[nH]1)Nc1c(Cl)cccc1C(F)(F)F	.	.	.	.	.	26.2
C/C(=N\Nc1nc2ccccc2[nH]1)c1ccc(N2CCOCC2)cc1	.	.	/	.	-48	.
O=C(NNC(=S)NC(=O)c1ccccc1[N+](=O)[O-])c1ccccc1O	.	.	.	.	.	.
CO[C@H]1CN(C)C(=O)c2ccc(NS(=O)(=O)CC(F)(F)F)cc2OC[C@H](C)N(CC2CCCCC2)C[C@@H]1C	/	/	.	/	.	.
O=[N+]([O-])c1c(Nc2ccc(O)cc2)cc(Cl)c2nonc12	.	.	53.9	.	.	.
O=C(NCc1ccccc1)C1CCCN(c2ncnc3c2nc2n3CCCCC2)C1 (configuration not stated)	.	.	.	.	.	.
COc1ccc(-c2cc(C(=O)N3CCCC3)no2)cc1OC	.	.	.	.	.	.
COc1ccccc1S(=O)(=O)N[C@H]1CC[C@H](CCNC(=O)C2CCCC2)O[C@@H]1CO	.	/	.	/	.	.
O=C(CCCc1ccccc1)Nc1cccc(C(=O)O)c1	.	.	32.7	.	.	.
CCn1c(SCc2cccc(F)c2)nc2c(c1=O)SCC2	.	.	.	.	-35	.
